Measured values published in ChEMBL document CHEMBL4014299, “Synthesis and anti-HIV activities of unsymmetrical long chain dicarboxylate esters of dinucleoside reverse transcriptase inhibitors” (Bioorg Med Chem Lett, 2017).

Experiments:
Format in all cases: cell-based
[1] = Inhibition of HIV1 3B […] reverse transcriptase infected in human P4R5 MAGI cells assessed as reduction in viral infection after 2 hrs by Galacto-Star beta-galactosidase reporter gene assay; details: Human immunodeficiency virus 1, 3B
Method in brief: (§1)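 Single-round infection against cell-free virus: compounds, virus and target cells incubated together 2 h, cells washed, then cultured a further 48 h. Infection read as HIV-LTR-driven galactosidase expression; EC50 = 50% effective concentration. Line 2 uses the X4 (lymphocytotropic) strain, line 3 the R5 (monocytotropic) strain. DMSO served as negative control and dextran sulfate as positive control. Triplicate (n = 3).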

[2] = Inhibition of HIV1 BaL […] reverse transcriptase infected in human P4R5 MAGI cells assessed as reduction in viral infection after 2 hrs by Galacto-Star beta-galactosidase reporter gene assay; details: Human immunodeficiency virus 1, BaL; method in brief: as §1
[3] = Cytotoxicity against human P4R5 MAGI cells after 2 hrs by MTT assay
Method in brief: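 Cytotoxicity to target cells by MTT assay, giving CC50 (50% toxic concentration). Run in triplicate (n = 3).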

EC50 [1] [µM]	EC50 [2] [µM]	Structure (SMILES)	CC50 at 2 h [3] [µM]
0.2	< 0.15	Cc1cn([C@H]2C[C@H](N=[N+]=[N-])[C@@H](COC(=O)CCCCCCC(=O)OC[C@H]3O[C@@H](n4cc(C)c(=O)[nH]c4=O)C[C@@H]3N=[N+]=[N-])O2)c(=O)[nH]c1=O	> 148
44.5	42.2	Cc1cn([C@H]2C[C@H](F)[C@@H](COC(=O)CCC(=O)OC[C@@H]3O[C@H](n4ccc(N)nc4=O)CS3)O2)c(=O)[nH]c1=O	> 180
14	68.1	Cc1cn([C@H]2C[C@H](N=[N+]=[N-])[C@@H](COC(=O)CCC(=O)OC[C@H]3O[C@@H](n4cc(C)c(=O)[nH]c4=O)C[C@@H]3N=[N+]=[N-])O2)c(=O)[nH]c1=O	> 162
1.8	0.55	Cc1cn([C@H]2C[C@H](F)[C@@H](COC(=O)CCCCCCCCCCCCC(=O)O)O2)c(=O)[nH]c1=O	> 61
0.047	0.075	Cc1cn([C@H]2C[C@H](F)[C@@H](COC(=O)CCCCCCCCCCCCC(=O)OC[C@@H]3O[C@H](n4cc(F)c(N)nc4=O)CS3)O2)c(=O)[nH]c1=O	> 42
14.7	17.5	Cc1cn([C@H]2C[C@H](N=[N+]=[N-])[C@@H](COC(=O)CCC(=O)OC[C@H]3O[C@@H](n4cc(C)c(=O)[nH]c4=O)C[C@@H]3F)O2)c(=O)[nH]c1=O	> 168
3.7	3	Cc1cn([C@H]2C[C@H](F)[C@@H](COC(=O)CCC(=O)OC[C@H]3O[C@@H](n4cc(C)c(=O)[nH]c4=O)C[C@@H]3F)O2)c(=O)[nH]c1=O	> 175
0.1	0.07	Cc1cn([C@H]2C[C@H](F)[C@@H](COC(=O)CCCCCCCCCCCCC(=O)OC[C@@H]3O[C@H](n4ccc(N)nc4=O)CS3)O2)c(=O)[nH]c1=O	> 43
26.6	4.7	Nc1ccn([C@@H]2CS[C@H](COC(=O)CCCCCCC(=O)OC[C@@H]3O[C@H](n4ccc(N)nc4=O)CS3)O2)c(=O)n1	> 168
0.4	0.5	Cc1cn([C@H]2C[C@H](F)[C@@H](COC(=O)CCCCCCC(=O)OC[C@H]3O[C@@H](n4cc(C)c(=O)[nH]c4=O)C[C@@H]3F)O2)c(=O)[nH]c1=O	> 160
0.18	0.073	Nc1ccn([C@@H]2CS[C@H](COC(=O)CCCCCCCCCCCCC(=O)OC[C@@H]3O[C@H](n4cc(F)c(N)nc4=O)CS3)O2)c(=O)n1	> 43
16.1	19.2	Cc1cn([C@H]2C[C@H](N=[N+]=[N-])[C@@H](COC(=O)CCC(=O)OC[C@@H]3O[C@H](n4ccc(N)nc4=O)CS3)O2)c(=O)[nH]c1=O	> 173
0.8	3.3	Cc1cn([C@H]2C[C@H](F)[C@@H](CO)O2)c(=O)[nH]c1=O [ALOVUDINE]	> 410
1.9	0.7	Nc1nc(=O)n([C@@H]2CS[C@H](CO)O2)cc1F [EMTRICITABINE]	> 200
32.7	11.3	Nc1ccn([C@@H]2CS[C@H](CO)O2)c(=O)n1 [LAMIVUDINE]	80.3
34.4	129	Cc1cn([C@H]2C[C@H](N=[N+]=[N-])[C@@H](CO)O2)c(=O)[nH]c1=O [ZIDOVUDINE]	> 374
